# Assays:
# Mus musculus [1] = test: Compound was evaluated for the hypolipidemic activity in CF1 male mice at a dose of 10 mg/kg orally for Serum triglyceride at 16th day; assay type: functional; details: route oral
# Method in brief: (§1)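 CF1 male mice received the agent orally in 1% CMC at 10–60 mg/kg per day. Tail-vein blood was taken on days 9 and 16. Serum cholesterol was measured by modified Liebermann–Burchard on duplicate 25-µL samples, and serum triglyceride on day 16 in duplicate 50-µL samples. Values are % of vehicle control, mean ± SD, N = 6; Student's t test.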
# [2] = target: T1, Sterol O-acyltransferase 1 (Mus musculus) (UniProt Q61263); test: In Vitro evaluation for the CF1 liver enzyme activity on Acyl cholesterol acyltransferase at concentration 100 uM; assay type: functional, tissue-based
# T1 sequence (whole entry): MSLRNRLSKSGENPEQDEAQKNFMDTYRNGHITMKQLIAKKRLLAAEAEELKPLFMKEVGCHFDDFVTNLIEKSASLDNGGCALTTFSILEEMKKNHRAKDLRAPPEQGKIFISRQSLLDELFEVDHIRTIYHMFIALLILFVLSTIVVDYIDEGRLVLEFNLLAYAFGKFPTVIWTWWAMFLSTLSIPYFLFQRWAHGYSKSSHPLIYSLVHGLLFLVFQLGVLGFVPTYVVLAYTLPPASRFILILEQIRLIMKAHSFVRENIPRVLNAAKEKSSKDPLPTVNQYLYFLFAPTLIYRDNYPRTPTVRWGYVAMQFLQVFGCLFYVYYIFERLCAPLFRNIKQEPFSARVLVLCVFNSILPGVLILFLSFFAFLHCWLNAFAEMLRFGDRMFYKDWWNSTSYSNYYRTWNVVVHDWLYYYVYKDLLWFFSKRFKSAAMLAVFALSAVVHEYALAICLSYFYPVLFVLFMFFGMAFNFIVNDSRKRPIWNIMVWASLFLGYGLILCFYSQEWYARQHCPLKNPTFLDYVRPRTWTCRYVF
# Method in brief: (§2)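 Liver was taken from CF1 male mice and made into 10% homogenates, which were incubated with test compound at 50, 100 or 200 µM. Each enzyme was assayed by its literature method, and protein was measured by Lowry. N = 6. Activity is expressed as % of untreated control ± SD.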
# Mus musculus [3] = test: Hypolipidemic activity in CF1 male mice at a dose of 20 mg/kg per day, serum triglyceride measured on the 16th day; assay type: functional
# Method in brief: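 CF1 male mice (~30 g) were given 20 mg/kg per day ip at 11:00 a.m.; N = 6 per group. Tail-vein serum was collected in nonheparinized microcapillaries. Cholesterol was measured on days 9 and 16 by modified Liebermann–Burchard on duplicate 25 µL samples. Triglyceride was measured on day 16 in a separate group, duplicate 50 µL. Values are % control ± SD; Student's t test.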
# Mus musculus [4] = species on record: Mus musculus; test: In Vitro evaluation for the CF1 liver enzyme activity on Hepatic lipoprotein lipase at concentration 50 uM; assay type: functional
# Method in brief: (§3)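 Mouse liver enzymes assayed in vitro on 10% homogenates of CF1 male mouse liver, with test drug added at 50–200 μM. Each enzyme follows a published procedure. Protein is measured by Lowry. Activity is given as % of untreated control (X ± SD, N = 6).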
# Mus musculus [5] = test: Compound was evaluated for the hypolipidemic activity in CF1 male mice at a dose of 10 mg/kg orally for Serum cholesterol at 16th day; assay type: functional; details: route oral; method in brief: as §1
# Mus musculus [6] = test: In Vivo effect for the hypolipidemic activity on Acetyl-coenzyme A synthetase in CF1 mice after 16 days of oral administration at a dose of 10 mg/kg; assay type: functional
# Method in brief: (§4)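 CF1 male mice are dosed orally at 10–60 mg/kg per day for 16 days, with 1% CMC as the control vehicle. Liver is homogenized at 10% in 0.25 M sucrose + 0.001 M EDTA, pH 7.2. Enzymes are assayed by literature methods, with Lowry protein. Activity is given as % of control (X ± SD, N = 6), with p from Student's t test.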
# Mus musculus [7] = species on record: Mus musculus; test: In Vitro evaluation for the CF1 liver enzyme activity on phosphatidate phosphohydrolase at concentration 50 uM; method in brief: as §3
# [8] = target: Acetyl-CoA carboxylase 1 (Mus musculus) (UniProt Q5SWU9); test: In Vitro evaluation for the CF1 liver enzyme activity on Acetyl-CoA carboxylase at concentration 100 uM; method in brief: as §2
# [9] = target: Cholesterol 7-alpha-hydroxylase (Cytochrome P450 7A1) (Mus musculus, UniProt Q64505); test: In vivo effect on Cholesterol 7-alpha-hydroxylase activity in CF1 mice after 16 days at 10 mg/kg oral dose; assay type: functional, organism-based; design: dose 10 mg/kg, route oral; details: read-out: Control; method in brief: as §4
# Sequence of Cholesterol 7-alpha-hydroxylase (Cytochrome P450 7A1) (Q64505 whole entry): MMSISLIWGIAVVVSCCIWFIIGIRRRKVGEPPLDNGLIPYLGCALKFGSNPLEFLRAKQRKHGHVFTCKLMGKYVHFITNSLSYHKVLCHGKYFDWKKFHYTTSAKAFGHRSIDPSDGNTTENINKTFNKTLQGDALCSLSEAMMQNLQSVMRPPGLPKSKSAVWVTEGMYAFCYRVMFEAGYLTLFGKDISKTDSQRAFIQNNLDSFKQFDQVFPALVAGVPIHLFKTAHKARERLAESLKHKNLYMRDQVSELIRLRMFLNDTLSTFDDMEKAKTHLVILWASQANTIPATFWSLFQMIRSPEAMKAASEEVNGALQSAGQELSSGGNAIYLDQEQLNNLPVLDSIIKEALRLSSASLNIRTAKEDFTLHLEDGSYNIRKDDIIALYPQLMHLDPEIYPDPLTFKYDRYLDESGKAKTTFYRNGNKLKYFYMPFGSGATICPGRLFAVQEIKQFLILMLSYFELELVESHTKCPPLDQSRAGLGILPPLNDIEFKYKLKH
# [10] = target: T1, Sterol O-acyltransferase 1 (Mus musculus); test: In Vivo effect for the hypolipidemic activity on Acyl-COA cholesterol acyltransferase in CF1 mice after 16 days of oral administration at a dose of 40 mg/kg; assay type: functional, organism-based; design: dose 40 mg/kg; method in brief: as §4
# Rattus norvegicus [11] = test: Compound was evaluated for the hypolipidemic activity at 20 mg/kg per day orally for 14 days on lipid content in rat feces.; assay type: functional; details: route oral
# Method in brief: (§5)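 Male Sprague–Dawley rats were dosed orally for 14 days. Liver, small intestine and a 24-h fecal collection were lipid-extracted. Extracts were assayed for cholesterol (modified Liebermann–Burchard), triglyceride (enzymatic kit), neutral lipids, phospholipids and protein. Values are % of 1% CMC vehicle control, mean ± SD, N = 6.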
# Rattus norvegicus [12] = test: Compound was evaluated for the hypolipidemic activity at 20 mg/kg per day orally for 14 days on phospholipids content in rat feces.; assay type: functional; details: route oral; method in brief: as §5
compound,measurement,setting,value
COc1ccc(C2C(=O)c3ccccc3C2=O)cc1 [ANISINDIONE],Control,Mus musculus [1],64%
same,Control,[2],63%
same,"Serum triglyceride, % of control",Mus musculus [3],42%
same,Control,Mus musculus [4],86%
same,Control,Mus musculus [5],63%
same,Control,Mus musculus [6],83%
same,Control,Mus musculus [7],36%
same,Control,[8],93%
same,activity at 384 h,[9],52%
same,Control,[10],42%
same,Control,Rattus norvegicus [11],103%
same,Control,Rattus norvegicus [12],100%
